For data set [1], the system named is multiple myeloma. Particulars: twice weekly carfilzomib monotherapy 20/27 mg/m^2; cited from earlier work.
Data set [2] has as its system multiple myeloma. Conditions: twice weekly carfilzomib monotherapy 20/45 or 20/56 mg/m^2; cited from earlier work.
A short description of data set [3]: Plasma pharmacokinetics of carfilzomib after 30-minute intravenous infusion. It is filed as in vivo, human. Particulars: for AUClast / T1/2 (terminal elimination half-life): mean ± SD, SD; for Tmax: median (minimum-maximum). The method in brief:
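Relapsed/refractory myeloma patients got a 30-min IV infusion of test compound with dexamethasone 40 mg. Plasma was sampled on Days 1 (20 mg/m2) and 15 (70 mg/m2) of Cycle 1: pre-infusion, 5 and 15 min after start, just before end, then 5, 15, 30 min and 1, 2, 4 h post-infusion. Per-patient parameters were summarised as mean ± SD, Tmax as median (min–max).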

[4] abbreviates: Day 1 of Cycle 1, carfilzomib 20 mg/m^2 iv, N = 6.
The mark [5] stands for this setting: Day 15 of Cycle 1, carfilzomib 70 mg/m^2 iv, N = 5.

Read-outs that look alike come from different tables or passages of the source.

Turning to `CC(C)C[C@H](NC(=O)[C@H](CCc1ccccc1)NC(=O)CN1CCOCC1)C(=O)N[C@@H](Cc1ccccc1)C(=O)N[C@@H](CC(C)C)C(=O)[C@@]1(C)CO1` [carfilzomib], the ORR in the data set on multiple myeloma [1] is 22.5%. Moreover, the ORR with multiple myeloma [2] is 57.1%. Moreover, in data set [3] (setting [4]), the AUClast came to 355 ± 120 ng·h/mL, the “T1/2 (terminal elimination half-life)” value was found to be 41 ± 15.1 min and the Tmax was 0.575 (0.250‐0.617) h. Besides, in data set [3] (setting [5]), the AUClast came to 1250 ± 285 ng·h/mL, the “T1/2 (terminal elimination half-life)” value amounted to 54 ± 4.44 min and the Tmax is 0.467 (0.250‐0.617) h.

These data come from paper PMC6172054 (Cancer Science, 2018).
